We go through 2 compounds from paper PMC4681692 (Child's nervous system : ChNS : official journal of the …, 2015).

One data set concerns NOTCH. As to conditions: adults, weekly administration; cited from earlier work.
The conditions of data set [1]: children, 3-days-on/4-days-off schedule; cited from earlier work.
Data set [2] deals with NOTCH1 cleavage (NICD1) in PBMCs. Put plainly: NICD1 expression in PBMCs by Western blot. As to conditions: for patients with NICD1 expression decreased from baseline: PBMCs. In kind it is in vivo, human.
In the next data set the test system is NOTCH pathway genes. As to conditions: healthy adults, once weekly dosing; cited from earlier work.
For data set [3] the following is noted: cited from earlier work; for t1/2: adults.
The test system of data set [4] is refractory adult solid tumors. As to conditions: cited from earlier work.
Data set [5] in a line: Plasma pharmacokinetics of weekly MK-0752, dose 1 course 1. The note with it: human, oral, both dose levels. The data set is classed as in vivo. The essentials:
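Children with recurrent CNS tumours took oral test compound capsules once weekly at 1,000 or 1,400 mg/m2, in 28-day courses. Heparinised blood was drawn before dose 1 of course 1 and at 1, 2, 3, 6, 8 (±2), 24 (±4) and 48 h after it. Plasma drug was measured by validated LC-MS/MS and analysed non-compartmentally. β came from the last two measurable points, and t1/2 = ln(2)/β.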

For a further data set, the system named is advanced breast cancer. The note with it: with docetaxel, MK-0752 days 1-3, of 30 evaluable patients; cited from earlier work.
The subject of data set [6] is recurrent CNS tumors. Put plainly: Tumor response in phase I trial of weekly MK-0752. The data set is classed as in vivo, human. The method in brief: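 The oral test compound was given once weekly at 1,000 or 1,400 mg/m2 in 28-day courses, using a rolling-6 design. Disease was assessed at baseline, after course 2 and after every other course thereafter. Patients got up to 6 courses unless disease progressed, and those with stable disease after 6 courses could receive up to 13 more.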

The test system of a further data set is amyloid peptide levels. The note with it: animal models; cited from earlier work.
Data set [7] concerns recurrent CNS tumors. The note with it: children, 3-days-on/4-days-off schedule; cited from earlier work.
The test system of data set [8] is children with recurrent CNS tumors. The note with it: 3-days-on/4-days-off schedule; cited from earlier work.
Data set [9] concerns children with recurrent central nervous system (CNS) malignancies. The note with it: in vivo.
The subject of data set [10] is platinum-resistant ovarian carcinoma xenograft model. As to conditions: cited from earlier work.
The next data set relates to glioblastoma cell lines. As to conditions: combination with Akt inhibitor MK-2206, compared to monotherapy; cited from earlier work.

Read-outs that look alike come from different tables or passages of the source. A value given as a limit tells only on which side of the number the result lay.

Regarding `O=C(O)CC[C@H]1CC[C@@](c2cc(F)ccc2F)(S(=O)(=O)c2ccc(Cl)cc2)CC1` [MK-0752], the “dose achieving target inhibition” value with NOTCH is 3,200 mg. Also, the t1/2 in data set [1] was 11.4 h. For the same compound, in data set [2] (24 hours after the higher dose (1,400 mg)), the “change in NICD expression in PBMCs” value is listed as “dose-dependent decrease”. In addition, the “patients with NICD1 expression decreased from baseline” value in [2] (24 hours post MK-0752, 1,000 and 1,400 mg/m^2) is on record as 6 of 7. Also, the “patients with NICD1 expression decreased from baseline” value in [2] (24 hours post MK-0752, treated at 1,400 mg/m^2 (n=3)) is “all three”. In addition, the “duration of decreased expression of NOTCH pathway genes” value in the data set on NOTCH pathway genes is “at least 96 hours”. Besides, in data set [3] (adults receiving 1,800 mg (~1,040 mg/m^2) weekly), the Cmax was 84.2 µg/mL. Further, the t1/2 in [3] (weekly 1,800 mg (~1,040 mg/m^2)) was 13.8 h. The t1/2 in [3] (weekly 2,400 mg (~1,400 mg/m^2)) is 16.2 h. The “duration of CR” value in [4] (one adult patient with anaplastic astrocytoma, 1,800 mg once weekly) is reported as over 1 year. Further, in [4] (one adult patient with glioblastoma multiforme, 4,200 mg once weekly), the “duration of SD” value was over 1 year. The compound further showed a half-life in data set [5] (median t1/2, all 10 patients) of 21.7 h. In [5] (t1/2 (range), all 10 patients), the half-life lay within 9.8 to 42.2 h. Besides, in the data set on advanced breast cancer, the “patients with PR” value is listed as 9 and the “patients with SD” value is 11. Besides, the “patients with prolonged SD (6 and 10 cycles)” value in the data set on recurrent CNS tumors [6] (all evaluable patients, weekly schedule) was 2 of 9. Moreover, the objective responses result with recurrent CNS tumors [6] (weekly 1,000 and 1,400 mg/m^2) is listed as “No objective responses”. In addition, in the data set with amyloid peptide levels, the blood-brain barrier penetration result is “penetrate the blood-brain barrier” and the “reduction of amyloid peptide levels” value is listed as 50%. Further, in the data set with recurrent CNS tumors [7], the “evaluable patients with prolonged SD (3 and 4 cycles)” value is recorded as 2 of 17. Moreover, in [8], the “dose-limiting toxicity preventing dose escalation beyond 260 mg/m^2” value was “dose-limiting elevations of AST and ALT”; the well-tolerated dose is 260 mg/m^2. In data set [9] (human), this compound yielded an ALT increase of 2, an AST increase of 2, an Allergic rhinitis of 1 and an Anorexia of 1. In addition, in data set [9] (human), the Diarrhea amounted to 4, the Dizziness was found to be 1, the Dry skin is given as 1 and the Fatigue is given as 1. In addition, in data set [9] (human), the Hyperglycemia worked out at 1, the Hypermagnesemia stood at 1, the Hypoalbuminemia worked out at 2 and the Hypokalemia is 1. Besides, in [9] (human), the Hypomagenesemia turned out to be 2, the Hypophosphatemia amounted to 2, the Hypotension stood at 1 and the “Increased Hemoglobin” value is reported as 1. Moreover, in [9] (human), the Leukopenia amounted to 2, the Nausea stood at 1, the Vomiting is on record as 2 and the “grade 4 toxicities” value is “no grade 4 toxicities”. Besides, in [9], the “Non-dose-limiting grade 3 toxicities” value was “lymphopenia, neutropenia, and anemia”; the “dose-limiting diarrhea and GI toxicity” value is reported as “not observed”.
As for `O=S1(=O)N[C@@]2(CN1CC(F)(F)F)[C@@H]1CC[C@H]2Cc2ccc(/C=C/CN3CCC(C(F)(F)F)CC3)cc2C1` [MRK003], the “combination effect with paclitaxel” value in [10] was “synergy”. For the same compound, in the data set with glioblastoma cell lines, the “effect of combination on migratory and invasive potential of glioblastoma” value was “synergistic inhibition”.
